Experimental data taken from the M2OR odorant receptor database.
Where a chain is given by its changes, count along the chain named.

How the values were obtained:
Conditions in all cases: stereoisomer not certain
OR2J2 (Homo sapiens) = biological target: T1, OR2J2 (Homo sapiens) (UniProt O76002)
T1 sequence (whole entry): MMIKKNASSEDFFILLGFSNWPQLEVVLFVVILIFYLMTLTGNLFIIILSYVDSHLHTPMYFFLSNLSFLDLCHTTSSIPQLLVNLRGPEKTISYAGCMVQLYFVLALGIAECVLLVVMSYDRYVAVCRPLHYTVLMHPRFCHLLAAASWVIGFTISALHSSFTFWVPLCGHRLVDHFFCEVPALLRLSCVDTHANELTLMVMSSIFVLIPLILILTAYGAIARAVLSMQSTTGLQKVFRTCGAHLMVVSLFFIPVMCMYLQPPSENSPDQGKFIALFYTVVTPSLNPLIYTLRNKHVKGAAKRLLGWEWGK
Summary of the method: (§1)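 Whether a receptor–molecule pair is responsive (active) rests on the original authors' judgment that its measured signal was statistically different from baseline. Pairs without that judgment are non-responsive (inactive). Sources used varied assay methods, commonly transient luciferase assays in mammalian cell lines.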

OR2H2 = test system: T2, OR2H2
T2 sequence (whole entry): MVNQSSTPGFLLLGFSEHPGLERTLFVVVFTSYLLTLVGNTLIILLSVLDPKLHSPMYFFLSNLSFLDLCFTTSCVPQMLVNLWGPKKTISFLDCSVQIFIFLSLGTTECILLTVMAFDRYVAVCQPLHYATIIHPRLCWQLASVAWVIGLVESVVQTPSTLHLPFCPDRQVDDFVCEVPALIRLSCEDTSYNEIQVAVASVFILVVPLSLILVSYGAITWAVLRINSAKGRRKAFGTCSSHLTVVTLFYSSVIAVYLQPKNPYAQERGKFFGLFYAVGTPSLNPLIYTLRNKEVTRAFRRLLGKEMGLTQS
Summary of the method: as §1

OR2J1 (Homo sapiens) = biological target: T3, OR2J1 (Homo sapiens) (UniProt Q9GZK6)
T3 sequence (whole entry): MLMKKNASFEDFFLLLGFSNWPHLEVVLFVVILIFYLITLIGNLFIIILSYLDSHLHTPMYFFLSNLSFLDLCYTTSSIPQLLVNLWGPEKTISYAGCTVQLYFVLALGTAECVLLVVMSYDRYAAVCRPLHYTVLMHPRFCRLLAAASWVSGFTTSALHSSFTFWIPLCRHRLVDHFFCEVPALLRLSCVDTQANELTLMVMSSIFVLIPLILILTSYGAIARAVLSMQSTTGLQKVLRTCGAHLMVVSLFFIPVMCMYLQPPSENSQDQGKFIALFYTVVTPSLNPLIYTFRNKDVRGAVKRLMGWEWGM
Summary of the method: as §1

OR2J1 L14I V182A = test system: T4, OR2J1 L14I V182A
T4 sequence (whole entry): T3 sequence (whole entry) with L14I, V182A
Summary of the method: as §1

OR2J2 = test system: T5, OR2J2
T5 sequence (whole entry): T1 sequence (whole entry) with H74Y, A111T, A146V, A218T
Summary of the method: as §1

OR2J3 (Homo sapiens) = biological target: T6, OR2J3 (Homo sapiens) (UniProt O76001)
T6 sequence (whole entry): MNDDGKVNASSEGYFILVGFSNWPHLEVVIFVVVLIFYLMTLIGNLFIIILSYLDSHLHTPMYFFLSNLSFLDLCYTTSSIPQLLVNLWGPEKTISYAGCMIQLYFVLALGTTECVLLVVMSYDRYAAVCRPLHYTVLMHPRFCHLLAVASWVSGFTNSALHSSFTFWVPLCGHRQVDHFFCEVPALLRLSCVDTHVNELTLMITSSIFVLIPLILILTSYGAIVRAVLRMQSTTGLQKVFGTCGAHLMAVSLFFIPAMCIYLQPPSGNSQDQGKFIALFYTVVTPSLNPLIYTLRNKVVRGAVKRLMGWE
Summary of the method: as §1

OR2J3 = test system: T7, OR2J3
T7 sequence (whole entry): T6 sequence (whole entry) with V228I, I261M
Summary of the method: as §1

OR2K2 (Homo sapiens) = biological target: T8, OR2K2 (Homo sapiens) (UniProt Q8NGT1)
T8 sequence (whole entry): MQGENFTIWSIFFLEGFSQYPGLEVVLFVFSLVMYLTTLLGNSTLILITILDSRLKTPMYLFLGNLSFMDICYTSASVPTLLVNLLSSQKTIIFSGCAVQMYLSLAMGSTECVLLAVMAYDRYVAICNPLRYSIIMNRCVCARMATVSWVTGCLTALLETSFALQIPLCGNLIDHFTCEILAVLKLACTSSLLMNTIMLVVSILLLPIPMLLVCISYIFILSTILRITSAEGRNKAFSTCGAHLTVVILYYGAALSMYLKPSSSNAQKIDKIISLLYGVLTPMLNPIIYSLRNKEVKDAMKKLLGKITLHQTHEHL
Summary of the method: as §1

Measured: odorant receptor agonist call;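 also: active if original authors judged signal statistically different from baseline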

O=C1CCOc2ccccc21
inactive: OR2J2 (Homo sapiens)

CCCC(S)CCOC(C)=O (stereo not drawn)
not listed: OR2J2 (Homo sapiens)
inactive: all other assays above

CCCCC(=O)O
inactive: OR2J2 (Homo sapiens)

Cc1cnc(C)c(C)n1
not listed: OR2J2 (Homo sapiens)
inactive: all other assays above

CC(=O)c1c(C)c([N+](=O)[O-])c(C(C)(C)C)c([N+](=O)[O-])c1C
inactive: OR2J1 (Homo sapiens) | OR2J2 (Homo sapiens) | OR2J3 (Homo sapiens) | OR2K2 (Homo sapiens)

CCC(=O)O
inactive: OR2J2 (Homo sapiens)

CCCCCCC=CCCC=O
not listed: OR2J2
inactive: all other assays above
